# Experimental data taken from ChEMBL document CHEMBL5038583, “Highly Potent and Selective Butyrylcholinesterase Inhibitors for Cognitive Improvement and Neuroprotection” (J Med Chem, 2021).
# Calls of active or inactive are those of the source. The rule behind the calls is not given here.
# Tests used:
# [1] = AUC (0 to t) in ICR mouse brain at 10 mg/kg, po measured upto 240 mins; format: ADME, organism-based; parameters: route oral, dose 10 mg/kg, time <=240
# Outline: (§1)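 ICR mice given 10 mg/kg orally in 5% DMSO/40% PEG400/55% saline (1 mg/mL). Blood (retro-orbital) and brain collected at 30, 60, 120 and 240 min. Brain homogenized in 2 volumes PBS, extracted with ethyl acetate, dried and reconstituted in mobile phase. Plasma processed as in the rat study; LC/MS/MS. Brain/plasma ratios from exposures, AUC(B) vs AUC(P).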
# Mus musculus [2] = test: Anti-alzheimer activity in amyloid beta(1 to 42)-induced ICR mouse model of cognitive impairment assessed as reduction in escape latency time at 15 mg/kg, ig administered at days 2 to 14 by Morris water maze test; format: functional
# Outline: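 Mouse model by icv oligomerized Aβ1-42 (10 μg/mouse, aggregated 24 h at 37 °C in saline) on day 1; 15 mg/kg ig on days 2−14, n = 8. Morris water maze training on days 9−13, probe trial day 14, escape latency and track recorded. Mean SD.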
# [3] = Oral bioavailability in overnight fasted Sprague-Dawley rat at 10 mg/kg measured upto 1440 mins by LC/MS/MS analysis; format: ADME, organism-based; conditions: in vivo
# Outline: (§2)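 Male SD rats (180−220 g), n = 8 per route, fasted overnight with water available. Single 10 mg/kg dose p.o. or i.v. in DMSO/PEG400/saline (10:80:10). Retro-orbital blood taken into heparinized tubes at 1–1440 min. Plasma precipitated with methanol containing theophylline internal standard, then LC/MS/MS against a blank-plasma standard curve. Parameters from noncompartmental extravascular analysis; mean ± SD.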
# [4] = Hepatotoxicity in ICR mouse assessed as morphological changes in liver at 1 g/kg, ig administered daily for 14 days analysed after 22 hrs post-administration by hematoxylin and eosin staining based analysis; format: toxicity, tissue-based; conditions: in vivo, po, 1000 mg/kg, 336 h, time 14 day
# Outline: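 Liver from male mice taken 22 h after compound or vehicle; hematoxylin−eosin staining, viewed at ×100.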
# [5] = Half life in overnight fasted Sprague-Dawley rat at 10 mg/kg, po measured upto 1440 mins by LC/MS/MS analysis; format: ADME, organism-based; conditions: in vivo; outline: as §2
# [6] = Hepatotoxicity in ICR mouse assessed as change in alanine aminotransferase activity at 1 g/kg, ig administered daily for 14 days measured upto 36 hrs post-administration; format: toxicity; conditions: in vivo, po, 1000 mg/kg, 336 h, time 14 day
# Outline: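 Heparinized serum from ICR mice taken at 8, 22 and 36 h after oral compound or saline control; AST and ALT activities measured.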
# [7] = MRT (0 to infinity) in overnight fasted Sprague-Dawley rat at 10 mg/kg, iv measured upto 1440 mins by LC/MS/MS analysis; format: ADME, organism-based; conditions: in vivo; outline: as §2
# [8] = Cmax in overnight fasted Sprague-Dawley rat at 10 mg/kg, iv measured upto 1440 mins by LC/MS/MS analysis; format: ADME, organism-based; parameters: route intravenous, dose 10 mg/kg, time <=1440; conditions: in vivo, 24 h; outline: as §2
# [9] = AUC (0 to t) in overnight fasted Sprague-Dawley rat at 10 mg/kg, iv measured upto 1440 mins by LC/MS/MS analysis; format: ADME, organism-based; parameters: route intravenous, dose 10 mg/kg, time <=1440; conditions: in vivo, 24 h; outline: as §2
# [10] = Half life in overnight fasted Sprague-Dawley rat at 10 mg/kg, iv measured upto 1440 mins by LC/MS/MS analysis; format: ADME, organism-based; conditions: in vivo; outline: as §2
# [11] = AUC (0 to t) in ICR mouse plasma at 10 mg/kg, po measured upto 240 mins; format: ADME, organism-based; parameters: route oral, dose 10 mg/kg, time <=240; outline: as §1
# BV-2 = test: Anti-inflammatory activity against mouse BV-2 cells assessed as blocked of LPS-induced increased ROS production by measuring green fluorescence preincubated for 1 hr by DCFH-DA staining based fluorescence microscopy; format: functional, cell-based
# Outline: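 BV2 cells seeded at 1 × 10⁴ per well and grown 24 h at 37 °C. Compounds at various concentrations for 1 h, then LPS 2.5 μg/mL for 24 h. Washed in PBS, loaded with DCFH-DA 5 μM (final) for 30 min, washed three times. Intracellular ROS taken as green fluorescence intensity by inverted fluorescence microscopy, exposure fixed at 10.2 ms.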
# Cholinesterase = Cholinesterase (Equus caballus, UniProt P81908); test: Inhibition of equine serum BChE using butyrylthiocholine iodide as substrate preincubated for 5 mins followed by substrate addition and measured after 2 mins by DTNB-reagent based Ellman's method
# Sequence of Cholinesterase (P81908 whole entry): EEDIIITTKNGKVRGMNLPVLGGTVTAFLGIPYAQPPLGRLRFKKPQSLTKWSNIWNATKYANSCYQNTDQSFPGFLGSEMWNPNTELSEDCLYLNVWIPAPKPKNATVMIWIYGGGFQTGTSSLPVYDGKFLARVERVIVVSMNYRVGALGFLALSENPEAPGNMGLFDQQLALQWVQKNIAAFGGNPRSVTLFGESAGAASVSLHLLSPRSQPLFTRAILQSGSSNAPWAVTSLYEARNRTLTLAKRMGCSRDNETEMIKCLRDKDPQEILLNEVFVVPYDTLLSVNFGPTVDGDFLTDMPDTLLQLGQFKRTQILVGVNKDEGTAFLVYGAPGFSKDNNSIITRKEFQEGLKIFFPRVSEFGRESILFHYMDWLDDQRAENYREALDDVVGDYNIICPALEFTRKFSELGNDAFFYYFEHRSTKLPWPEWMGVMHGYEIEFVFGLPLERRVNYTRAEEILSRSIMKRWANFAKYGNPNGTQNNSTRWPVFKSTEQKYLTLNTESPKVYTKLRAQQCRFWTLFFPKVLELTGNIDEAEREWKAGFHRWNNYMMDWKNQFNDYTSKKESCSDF
# [12] = AUC (0 to infinity) in overnight fasted Sprague-Dawley rat at 10 mg/kg, iv measured upto 1440 mins by LC/MS/MS analysis; format: ADME, organism-based; parameters: route intravenous, dose 10 mg/kg, time <=1440; conditions: in vivo, 24 h; outline: as §2
# HepG2 = test: Cytotoxicity against human HepG2 cells assessed as reduction in cell viability incubated for 24 hrs by MTT assay; format: functional, cell-based; conditions: HepG2, 24 h
# Outline: (§3)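 Cells seeded at 1 × 10⁴/well in DMEM with 10% FBS and left overnight, then given compound (DMSO stock diluted in DMEM) for 24 h at 37 °C. MTT added for 4 h, formazan dissolved in DMSO, absorbance read at 492 nm. Viability taken as OD treated/OD DMEM × 100%; IC50 from three independent experiments, mean SD.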
# L02 = test: Cytotoxicity against human L02 cells assessed as survival rate at 100 uM incubated for 24 hrs by MTT assay; format: functional; outline: as §3
# [13] = AUC (0 to infinity) in overnight fasted Sprague-Dawley rat at 10 mg/kg, po measured upto 1440 mins by LC/MS/MS analysis; format: ADME, organism-based; parameters: route oral, dose 10 mg/kg, time <=1440; conditions: in vivo; outline: as §2
# [14] = Metabolic stability in human liver microsomes assessed as half life at 1 uM measured upto 45 mins in presence of NADPH by LC/MS/MS analysis; format: ADME, Microsome
# Outline: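 Human liver microsomes 0.5 mg/mL, compound 1 μM final, NADPH 2 mM, at 37 °C. Reactions stopped at 0, 5, 15, 30 and 45 min with acetonitrile containing imipramine internal standard. LC/MS/MS quantitation relative to 0 min; initial rates used for t1/2 and intrinsic clearance; ketanserin as assay control. Mean of two independent experiments.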
# [15] = Effective permeability of the compound in pH 7.4 PBS/EtOH (70:30) at 100 ug/ml incubated for 18 hrs by PAMPA-BBB assay; format: ADME; conditions: dose 100 µg/ml, read-out: Peff
# Outline: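 PAMPA-BBB with porcine brain lipid in dodecane (20 mg/mL) on PVDF filter. Donor holds compound at 100 μg/mL final (from 5 mg/mL DMSO stock) in PBS pH 7.4/EtOH 70:30; acceptor holds the same buffer. Incubated 18 h at 25 °C; donor and acceptor concentrations by UV at five wavelengths. Four wells, at least three runs, nine permeability standards; mean ± SD.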
# [16] = Toxicity in ICR mouse assessed as increase in body weight administered for 14 days and measured daily; conditions: in vivo, 15 mg/kg, 336 h
# Mus musculus [17] = test: Antialzheimer activity in ICR mouse assessed as reduction in scopolamine-induced cognitive impairment at 30 mg/kg, ig administered for 10 consecutive days by Morris water maze test; format: functional, organism-based; conditions: time 10.0 day
# Outline: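 Male ICR mice (8−10 weeks, 18−20 g), n = 8 per group. Compound at 15 or 30 mg/kg intragastric in DMSO/saline (10:90), given 30 min before scopolamine 3 mg/kg i.p., for 10 consecutive days; tacrine 15 mg/kg as reference. Morris water maze: 5 days of training, probe trial on day 6 with platform removed. Escape latency and trajectory recorded; mean ± SD.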
# [18] = Ratio of drug concentration in brain to plasma of ICR mouse at 10 mg/kg, po measured after 4 hrs; format: ADME, organism-based; outline: as §1
smiles,measurement,setting,value
Nc1nonc1-c1nc2ccccc2n1CC(=O)Nc1cnc2ccccc2c1,AUC(0-t) at 4 h,[1],34.1 ng·h/mL
same,Time,Mus musculus [2],13.83 s
same,bioavailability,[3],73.4%
same,Activity,[4],Non-Toxic
same,half-life,[5],328 min
same,Activity,[6],Non-Toxic
same,MRT inf,[7],14.1 h
same,Cmax,[8],488.33 ng/mL
same,AUCt,[9],859.64 ng·h/mL
same,half-life,[10],532 min
same,AUC(0-t) at 4 h,[11],94.7 ng·h/mL
same,Activity,BV-2,Active
same,IC50,Cholinesterase,20 nM
same,AUC,[12],1092.11 ng·h/mL
same,IC50,HepG2,84.3 µM
same,Activity,L02,70.64%
same,AUC(0-inf),[13],662 ng·h/mL
same,half-life at 1 µM,[14],159 min
same,"Papp at 18 h, 100 ug/ml",[15],4.45 ×10⁻⁶ cm/s
same,Activity,[16],Toxic
same,Activity,Mus musculus [17],Active
same,Kp at 4 h,[18],1.54
